This note sets out measurements from ChEMBL document CHEMBL1156160, “The introduction of P4 substituted 1-methylcyclohexyl groups into Boceprevir: a change in direction in the search for a second generation HCV NS3 protease inhibitor” (Bioorg Med Chem Lett, 2010).

The structures appear in SMILES notation.

Data set [1] can be described thus: Selectivity for HCV NS3 protease over human neutrophil elastase. The method, boiled down: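 Ratio of inhibitory activity against human neutrophil elastase to that against HCV protease (HNE/HCV), taken as selectivity. HCV activity was from a continuous protease assay using NS4A-tethered single-chain NS3 serine protease, giving Ki* as the equilibrium constant for reversible covalent binding of the electrophilic ketone to the active-site serine. Compounds were tested as P1-epimer diastereomer mixtures.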

The test system of the next data set is Hepatitis C virus. The data set is described as follows: Antiviral activity against HCV in human hepatoma cells assessed as inhibition of RNA replication by replicon assay. It counts as functional, Hepacivirus hominis.
Data set [2] in a line: Inhibition of HCV NS4A tagged recombinant single chain NS3 protease after 15 mins. On the set-up: species or system Hepacivirus hominis.
The nature of data set [3]: Bioavailability in dog. It counts as ADME, organism-based, Canis lupus familiaris. Conditions: in vivo.
Data set [4] is described as follows: AUC in monkey at 3 mg/kg, po. It counts as ADME, organism-based, Macaca mulatta. On the set-up: dose 3 mg/kg, route oral. The conditions noted are these: rhesus monkey, plasma.

As for `CC(C)(C)[C@H](NC(=O)NC1(CS(=O)(=O)c2ccccn2)CCCCC1)C(=O)N1C[C@H]2[C@@H]([C@H]1C(=O)NC(CC1CCC1)C(=O)C(N)=O)C2(C)C` (stereo not given in full), in data set [1], the Ratio was determined as 1570. The EC90 in the data set with Hepatitis C virus came out at 300 nM. Besides, the Ki in data set [2] was determined as 10 nM.

Consider `CC(C)(C)NC(=O)N[C@H](C(=O)N1C[C@H]2[C@@H]([C@H]1C(=O)NC(CC1CCC1)C(=O)C(N)=O)C2(C)C)C(C)(C)C` (stereo not given in full) [BOCEPREVIR], for which the bioavailability in data set [3] came to 34%. The compound also had an exposure (AUC) in data set [4] of 0.12 µM·h. Also, the Ratio in data set [1] is 2200. Moreover, the concentration for an effect of 90% (EC90) in the data set with Hepatitis C virus stood at 350 nM. Moreover, the Ki in data set [2] was found to be 14 nM.

Consider `CC1(NC(=O)N[C@H](C(=O)N2C[C@H]3[C@@H]([C@H]2C(=O)NC(CC2CC2)C(=O)C(N)=O)C3(C)C)C(C)(C)C)CCCCCC1` (stereo not given in full), for which the Ratio in data set [1] amounted to 155. The EC90 in the data set on Hepatitis C virus turned out to be 250 nM. For the same compound, the Ki in data set [2] was found to be 15 nM.

Consider `CC(C)(C)[C@H](NC(=O)NC1(Cc2ccccc2O)CCCCC1)C(=O)N1C[C@H]2[C@@H]([C@H]1C(=O)NC(CC1CC1)C(=O)C(N)=O)C2(C)C` (stereo not given in full), for which the Ratio in data set [1] came to 440. In addition, the EC90 in the data set on Hepatitis C virus came out at 150 nM. Also, the Ki in data set [2] worked out at 19 nM.

Take `CCC(c1ccccc1)C1(NC(=O)N[C@H](C(=O)N2C[C@H]3[C@@H]([C@H]2C(=O)NC(CC2CC2)C(=O)C(N)=O)C3(C)C)C(C)(C)C)CCCCC1` (stereo not given in full): the Ratio in data set [1] was found to be 1500. Also, the EC90 with Hepatitis C virus amounted to 400 nM. In addition, the Ki in data set [2] is 20 nM.

Turning to `CC(C)(C)[C@H](NC(=O)NC1(CS(=O)(=O)Cc2ccccc2)CCCCC1)C(=O)N1C[C@H]2[C@@H]([C@H]1C(=O)NC(CC1CC1)C(=O)C(N)=O)C2(C)C` (stereo not given in full), in data set [1], the Ratio was 90. The 90% effect concentration (EC90) in the data set with Hepatitis C virus stood at 400 nM. The Ki in data set [2] worked out at 5 nM.

As usually defined, the EC90 is the concentration needed for an effect of 90%. The term Ki denotes the equilibrium dissociation constant of an inhibitor or competing ligand from its target. The term bioavailability denotes the share of a dose that reaches the circulation, judged against a reference dose that is usually intravenous. In general, AUC refers to the area under the concentration-time curve, a measure of exposure.
